Data set [1] is filed under the species Mus musculus. The data set is described as follows: Induction of heat shock response in mouse 3T3-Y9/B12 cells at 5 uM by fluorescence technique relative to geldanamycin. The data set is classed as functional, cell-based. In outline: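 3T3-Y9/B12 reporter cells were plated at 20 000 cells/well and attached overnight. Triplicate wells received compound at 5.0 µM, GDA positive control at 5.0 µM, or DMSO vehicle (≤0.1%). After overnight incubation, wells were rinsed and read in PBS by fluorescence (ex 485, em 525 nm). Signal was expressed as percentage of DMSO control, mean ± SD of triplicates, with three independent experiments.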

In data set [2] the test system is MCF7. The data set is described as follows: Antiproliferative activity against human MCF7 cells at 1 uM by MTT assay. Format: functional, cell-based. In general terms: Tetrazolium assays rely on reduction of a dye to a coloured formazan, in cell work by metabolically active cells.
Data set [3] in a line: Cytotoxicity against in mouse 3T3-Y9/B12 cells at 10 uM. The data set is classed as cell-based. A digest of the protocol: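 Mouse 3T3-Y9/B12 heat-shock reporter cells were plated at 20 000 cells/well and left to attach overnight. Compound was added at 10.0 µM in triplicate wells and incubated overnight. Treated wells were then examined by microscope for toxicity, recording whether any living cells remained.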

Data set [4] is filed under the species Oryctolagus cuniculus. The data set is described as follows: Inhibition of Hsp90 in rabbit reticulocyte lysate assessed as inhibition of heat-denatured firefly luciferase renaturation at 10 uM relative to geldanamycin. In outline: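 Rabbit reticulocyte lysate with an ATP-regenerating system (10 mM phosphocreatine, 1 mM ATP, 17.5 units creatine phosphokinase) was preincubated 20 min with compound in DMSO. Firefly luciferase (100 nM, pH 7.8 tricine buffer) was heat-denatured 8 min at 40 °C, then diluted 10-fold into the lysate and incubated at 28 °C. Luminescence was read in triplicate at 3 min and expressed as % of DMSO control.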

Data set [5] deals with MCF7. The data set is described as follows: Antiproliferative activity against human MCF7 cells by MTT assay. Format: functional, cell-based. A digest of the protocol: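 MCF-7 cells were seeded at 2000 cells/well and dosed the next day with serial dilutions in triplicate. GDA was the positive control and DMSO vehicle the negative control. After 3 days at 37 °C under 5% CO2, MTT was added for 3 h in the dark. Medium was replaced with DMSO and absorbance read at 570 nm, minus 650 nm background.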

pIC50: −log10 of the molar value. Calls of active or inactive are those of the source. The rule behind the calls is not given here.

On to `COc1cc(O)c2c(c1)CC(=O)/C=C/C=C\[C@H]1O[C@@H]1C[C@@H](C)OC2=O` [MONOMETHYL MONOCILLIN I], for which the result in data set [1] was Active. In addition, the outcome in data set [2] was inactive. Also, in data set [3], the Activity entry was “Toxic”.

Consider `C[C@@H]1C[C@H]2O[C@@H]2CCCCC(=O)Cc2c(Cl)c(O)cc(O)c2C(=O)O1` [TETRAHYDRORADICICOL], for which the outcome in data set [1] and in data set [4] was Active. Also, in data set [3], the Activity result is listed as “Toxic”. In data set [5], this compound had a pIC50 of 6.72.

Turning to `C[C@H]1CCC[C@@H](O)CCCCCc2cc(O)cc(O)c2C(=O)O1` (stereo in doubt; 14), the outcome in data set [2] was inactive. For the same compound, the result in data set [4] was Active.

`C[C@@H]1C[C@H]2O[C@@H]2/C=C\C=C\C(=O)Cc2c(Cl)c(O)cc(O)c2C(=O)O1` [RADICICOL]: the outcome in data set [1] and in data set [4] was Active. For the same compound, the Activity entry in data set [3] is given as “Toxic”. In addition, the pIC50 in data set [5] was 7.52.

Regarding `C[C@H]1CCC[C@@H](O)CCCCCc2cc(O)cc(O)c2C(=O)O1` (stereo in doubt; 16), in data set [2], the outcome was inactive. The result in data set [4] was Active.

Take `C[C@H]1CCCC(=O)CCC/C=C/c2cc(O)cc(O)c2C(=O)O1` [ZEARALENONE]: the outcome in data set [2] was inactive. Also, in data set [3], the Activity result is “Toxic”. In addition, the outcome in data set [4] was Active.

On to `COc1cc(OC)c2c(c1Cl)CC(=O)/C=C/C=C\[C@H]1O[C@@H]1C[C@@H](C)OC2=O` [DIMETHYL RADICICOL], for which the outcome in data set [1] was Active. Moreover, in data set [2], the result was inactive. In data set [3], the Activity result is “Toxic”.

For the compound `C[C@@H]1C[C@H](O)CCCCCC(=O)Cc2cc(O)cc(O)c2C(=O)O1` [HEXAHYDROMONOCILLIN I], in data set [3], the Activity entry is listed as “Toxic”.

Turning to `C[C@@H]1C[C@H](O)CCCCCC(=O)Cc2c(Cl)c(O)cc(O)c2C(=O)O1` [HEXAHYDRORADICICOL], in data set [3], the Activity result is “Toxic”.

As to `C[C@H]1CCCC(=O)CCCCCc2cc(O)cc(O)c2C(=O)O1` [ZEARALANONE], the Activity entry in data set [3] is reported as “Toxic”.

`COc1cc(O)c2c(c1Cl)CC(=O)/C=C/C=C\[C@H]1O[C@@H]1C[C@@H](C)OC2=O` [MONOMETHYL RADICICOL]: the outcome in data set [1] and in data set [4] was Active. For the same compound, in data set [3], the Activity result was “Toxic”. The pIC50 in data set [5] was 6.05.

On to `C[C@@H]1C[C@H]2O[C@@H]2/C=C\C=C\C(=O)Cc2cc(O)cc(O)c2C(=O)O1` [MONOCILLIN I], for which the result in data set [1] and in data set [4] was Active. For the same compound, the Activity result in data set [3] is on record as “Toxic”. This compound showed a pIC50 in data set [5] of 6.47.

`COc1cc2c(c(OC)c1)C(=O)O[C@H](C)C[C@H]1O[C@@H]1/C=C\C=C\C(=O)C2` [DIMETHYL MONOCILLIN I]: the Activity result in data set [3] is “Toxic”.

`C[C@H]1CCC[C@H](O)CCCCCc2cc(O)cc(O)c2C(=O)O1` [ZERANOL]: the Activity result in data set [3] was “Toxic”.

On to `C[C@@H]1C[C@H]2O[C@@H]2CCCCC(=O)Cc2cc(O)cc(O)c2C(=O)O1` [TETRAHYDROMONOCILLIN I], for which the result in data set [1] and in data set [4] was Active. In addition, the result in data set [2] was inactive. Further, the Activity entry in data set [3] is “Toxic”.

As a reminder, the pIC50 is −log10 of the IC50, conventionally taken in molar units.

(Values after ChEMBL document CHEMBL1157241, “Search for Hsp90 inhibitors with potential anticancer activity: isolation and SAR studies of radicicol and monocillin I from two plant-associated fungi of the Sonoran desert” (J Nat Prod, 2006).)
